Source: PubChem
Rows were chosen to be rich in hits. Some 29% of all compounds tested hit in one or more screens of this group.
CYP2C19 act: increases human CYP2C19 enzyme activity. recombinant CYP2C19, luciferin-H EGE luminescence; active compounds read high; 0 = fully inhibited enzyme, 1 = untreated enzyme. activation factor at 5 µM. 96,000 tested, under 10 active. AID 1025;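 active means activation factor of at least 2 at 5 µM in the primary screen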;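 further: 0 = wells with 2.5 mM tranylcypromine and 1 = vehicle-only wells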
CYP2C19 inh: human CYP2C19 inhibition; CYP2C19 Supersomes, luciferin-H EGE luminescence, 30 min; inhibition, % at 5 µM; 21% of 96,000 active;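 active means CYP2C19 inhibition above a set limit at 5 µM in the primary screen, cut at about 50% in these data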;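 further: plate controls were negative control wells for no effect and 2.5 mM tranylcypromine positive control for full effect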
Ecoli WT expand: growth inhibitors of E. coli BW25113 wild type | growth inhibition, % at 100 µM | 0.15% of 98,000 active | OD600 absorbance;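 active means growth inhibition above about 50% at one test dose, limit read from the data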;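 further: growth measured after 20 h incubation at 37 °C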
tolC growth inh: blocks growth of E. coli BW25113 tolC mutant; AID 573; OD615; growth inhibition, % at 10 µM (by protocol); 2.2% of 65,000 active;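 active means growth inhibition at or above a cutoff equal to the mean over every tested compound plus 3 SD, cut at about 60% in these data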;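 further: growth measured after 20 h incubation at 37 °C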
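test system = E. coli BW25113 ΔtolC::kan bacteria | medium = LB with kanamycin 50 µg/mL | signal = OD at 615 nm | schedule = 37 °C, 20 h exposure | evaluation = % inhibition of E. coli growth | compound dosing = one dose of 10 µM final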
CYP2C9 activ: increases human cytochrome P450 2C9 activity; 1.4% of 96,000 active; P11712; recombinant CYP2C9, luciferin-H conversion, luminescence; active compounds read high; factor 1 = untreated enzyme, 0 = blocked; activation factor at 5 µM;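 active means activation factor of 2 or more for CYP2C9 at a 5 µM dose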;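 further: 0 = sulfaphenazole-blocked wells and 1 = vehicle-only wells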
Target sequence (P11712 whole entry, looked up): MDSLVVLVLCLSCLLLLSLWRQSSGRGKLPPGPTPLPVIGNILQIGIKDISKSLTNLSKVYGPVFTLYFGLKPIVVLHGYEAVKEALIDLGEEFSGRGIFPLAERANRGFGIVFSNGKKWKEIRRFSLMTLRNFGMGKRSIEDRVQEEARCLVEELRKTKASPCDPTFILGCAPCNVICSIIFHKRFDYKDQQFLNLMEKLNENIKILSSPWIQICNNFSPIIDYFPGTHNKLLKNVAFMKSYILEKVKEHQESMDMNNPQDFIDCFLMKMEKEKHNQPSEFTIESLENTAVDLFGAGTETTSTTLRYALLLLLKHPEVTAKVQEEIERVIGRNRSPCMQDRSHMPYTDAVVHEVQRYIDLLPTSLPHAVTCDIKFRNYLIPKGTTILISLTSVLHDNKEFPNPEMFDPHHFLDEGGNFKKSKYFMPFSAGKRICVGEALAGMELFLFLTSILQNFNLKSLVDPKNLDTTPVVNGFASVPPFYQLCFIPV
CYP2C9 inhib: human CYP2C9 inhibition; P11712; inhibition, % at 5 µM; 20% of 96,000 active; AID 777; CYP2C9 Supersomes, luciferin-H conversion, luminescence;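 active means blocking of liver enzyme CYP2C9 beyond about 50% at 5 µM, limit read from the data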
An asterisk follows results filed as active; / = not tested or not shown.

SMILES | CYP2C19 act | CYP2C19 inh | Ecoli WT expand | tolC growth inh | CYP2C9 activ | CYP2C9 inhib
CC1CCCCN1CC(=O)Nc1sc2c(c1C#N)CCC2 (stereo not drawn) | 0.5 | 51* | 0 | -1 | 0.4 | 61*
O=S(=O)(Nc1ccc(N2CCOCC2)cc1)c1cccs1 | 0.1 | 90* | 6 | -8 | 0.5 | 46
COc1ccc(-n2c(Cc3cccn3C)nnc2SCC(=O)Nc2cccc(Cl)c2)cc1 | 0.8 | 23 | -11 | 25 | 0.1 | 85*
C=CCNc1nc(SC)nc2ccsc12 | 0.9 | 12 | 6 | / | 2.3* | -129
O=C(N/N=C/c1ccncc1)c1cc([N+](=O)[O-])cc([N+](=O)[O-])c1O | 0.4 | 56* | -6 | / | 0 | 100*
CN(C)c1nc2c(c(=O)[nH]c(=O)n2C)n1Cc1ccccc1Br | 0.6 | 44 | 2 | 19 | 0.8 | 20
CC1=CC(C)(C)N(S(=O)(=O)c2ccc(C)cc2)c2ccccc21 | 0.6 | 44 | -10 | / | 0.4 | 62*
O=C(c1oc(=O)c2ccccc2c1-c1ccccc1)N1CCOCC1 | 1 | 0 | 4 | -26 | 1 | 2
Cc1ccc(NC(=O)CC(O)(C(F)(F)F)C(F)(F)F)c(Br)c1 | 0.1 | 87* | 20 | 34 | 0.1 | 86*
CCOC(=O)C1CCCCN1Cc1ccc(F)c(Br)c1 (stereo not drawn) | 0.2 | 82* | 6 | 1 | 0.5 | 46
CC(C)(C)OC(=O)N1CCC(c2cc(=O)n3[nH]c(-c4ccc(Cl)cc4)cc3n2)CC1 | 1.1 | -9 | -5 | / | 1.2 | -20
O=Cc1ccc(OC(=O)C2CC(=O)N(c3ccc(F)cc3)C2)cc1 (stereo not drawn) | 1 | -5 | -12 | / | 1 | -1
COc1ccc(NC(=O)CNS(=O)(=O)c2ccccc2)cc1Cl | 0.4 | 63* | 3 | 2 | 1.6 | -60
Cc1ccc(Cn2c(SCC(=O)NCc3ccco3)nc3ccsc3c2=O)cc1 | 0.8 | 20 | -1 | 14 | 0.7 | 32
CC1CC(=O)N(CC(=O)NCc2ccco2)c2ccccc2S1 (stereo not drawn) | 0.5 | 52* | -7 | -6 | 1 | 2
Cn1c(=O)c2[nH]c(CN(Cc3ccccc3)Cc3ccccc3)nc2n(C)c1=O | 0.9 | 6 | -13 | 14 | 0.2 | 81*
CCOc1ccccc1N(CC(=O)NC(C)(C)C)C(=O)Cn1nnc(-c2ccc(C)o2)n1 | 0.7 | 32 | 27 | 4 | 0.7 | 25
COc1ccc(-n2nnnc2SCC(=O)c2cc3ccccc3o2)cc1 | 0.1 | 91* | -9 | 10 | 0.2 | 76*
CNc1nc(Nc2ccc(C(C)=O)cc2)nc(OC(C(F)(F)F)C(F)(F)F)n1 | 1 | 1 | -3 | 67* | 0.8 | 22
COc1ccccc1Oc1nc2c(c(=O)n(Cc3ccccc3F)c(=O)n2C)n1C | 0.4 | 60* | -20 | 12 | 1.1 | -10
O=C(Nc1nc2n(n1)C(c1ccc(Cl)cc1)CC(c1ccc(Cl)cc1)N2)c1ccco1 (stereo not drawn) | 0.3 | 71* | -6 | 61* | 0.2 | 82*
O=C(O)CCCC(=O)N1CCN(C(c2ccccc2)c2ccccc2)CC1 | / | / | / | -6 | / | /
O=C(c1ccccc1)c1cccc(NC(=O)c2ccc(Br)o2)c1 | 0.4 | 64* | -17 | / | 0.1 | 95*
CCS(=O)(=O)N1CCN(c2ccc([N+](=O)[O-])c(NCc3ccccc3)c2)CC1 | 0.9 | 7 | -11 | / | 0.8 | 21
COc1cccc(N(C(=O)Cn2nnc(-c3cccs3)n2)C(C(=O)NC(C)C)c2ccc(C)o2)c1 (stereo not drawn) | 0.9 | 7 | -3 | / | 0.9 | 8
SMILES | CYP2C19 act | CYP2C19 inh | Ecoli WT expand | tolC growth inh | CYP2C9 activ | CYP2C9 inhib
COc1ccc(-c2nnn(CC(=O)N(Cc3cccs3)C(C)C(=O)NC3CCCC3)n2)cc1OC (stereo not drawn) | 0.4 | 57* | -10 | -12 | 0.5 | 52*
CCOC(=O)N1CCN(Cc2cc(=O)oc3cc4c(cc23)CCC4)CC1 | 0.7 | 26 | 7 | 33 | 0.9 | 10
CCOc1ccc(CCNC(=O)CCCN2C(=O)c3ccccc3C2=O)cc1OCC | 1 | 3 | -6 | / | 0.8 | 20
COc1cc(C2NC(=O)NC(C)=C2C(=O)OCc2ccccc2)ccc1O (stereo not drawn) | 0.7 | 30 | / | 13 | 0.6 | 41
CCOc1cc(/C=N\NC(=O)Cc2ccccc2)ccc1OCC(=O)Nc1ccc(C)c(C)c1 | 1.1 | -13 | -11 | / | 0.5 | 46
CCC(C)(C)n1nnnc1C(c1cc2cc(C)ccc2[nH]c1=O)N1CCCc2ccccc21 (stereo not drawn) | 0.7 | 33 | 1 | / | 0.4 | 64*
Cc1cc(C(=O)Nc2cccc(O)c2)co1 | 0.8 | 16 | 16 | -7 | 0.9 | 14
CCOc1ccccc1CNC(=O)CCNC(=O)Cn1ccc2ccccc2c1=O | 0.8 | 15 | -9 | / | 0.8 | 24
CC(=O)Nc1ccc(S(=O)(=O)N2CCN(S(=O)(=O)N3CCCCCC3)CC2)cc1 | 0.9 | 6 | -6 | -7 | 1 | 1
CCOC(=O)CCCCC(=O)c1[nH]c(=O)[nH]c1CSc1nc(-c2ccccc2)c(C#N)c(=O)[nH]1 | 0.5 | 46 | -10 | 3 | 0.1 | 86*
O=C(O)C1CCCCC1C(=O)NCCc1ccc(Cl)cc1 (stereo not drawn) | 0.3 | 75* | 4 | -14 | 0.6 | 40
CC(C)(C)NC(=O)c1ccc2c(c1)N(CC(=O)N1CCN(c3ccccc3F)CC1)C(=O)C(C)(C)O2 | 0.9 | 14 | -9 | -6 | 0.7 | 33
Cc1ccc(-c2nc(N/N=C/c3cccnc3)c3ccccc3n2)cc1 | 0 | 96* | -5 | / | 0.2 | 82*
Clc1ccccc1-c1nnc2sc(-c3ccncc3)nn12 | 0.2 | 80* | -6 | -16 | 0.7 | 34
COc1ccc(-c2cc(C(=O)Nc3nc4c(C)cccc4s3)c3ccccc3n2)cc1OC | 1 | -4 | -13 | / | 0.6 | 35
c1ccc2c(c1)sc1nnnn12 | 1 | 1 | 12 | -14 | 1 | 1
Cc1sc2ncnc(SCC(=O)N3CCCC3=O)c2c1C | 0.4 | 59* | 1 | 0 | 0.4 | 63*
COC(=O)C1=C(C)OC(N)=C(C#N)C1c1ccccc1 (stereo not drawn) | 0.2 | 83* | 4 | 5 | 0.6 | 44
CC(=O)c1ccc(C(C)(C)c2ccc(C(C)=O)s2)s1 | 0.7 | 29 | 8 | -3 | 0.5 | 50*
N#C/C(=C1\C(=O)Nc2c(Cl)cc(Cl)cc21)c1nnc2n1CCCCC2 | 1.1 | -5 | -3 | / | 1 | 4
Cc1cc2ncc(-c3ncc(C(F)(F)F)cc3Cl)cn2n1 | 0.8 | 18 | 4 | / | 1 | 1
CC1(C)CNC(=O)c2sc(N3CCCCC3)nc2C1 | 0.9 | 6 | -4 | 3 | 1 | -1
